According to the RNAGym collection of RNA variant scans (doi:10.1126/science.aae0568):
Fewer inactive variants are shown than the library holds.

B1: tRNA (parent)
chain: GUUCCGUUGGCGUAAUGGUAACGCGUCUCCCUCCUAAGGAGAAGACUGCGGGUUCGAGUCCCGUACGGAACG

Variants of: B1
Assay: yeast fitness relative to wild type (ratio to wild type); higher = fitter; tRNA-Arg(CCU), competitive growth, 37 C, YPD
Method in brief: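 Changes in genotype frequencies gave Darwinian fitness relative to wild type. Frequencies were read by 100-nucleotide paired-end sequencing of gene amplicons before and after pooled Saccharomyces cerevisiae strains, carrying tRNA-Arg(CCU) gene variants at the native locus, were competed in YPD at 37°C for 24 hours in six replicates. A genotype was kept only with ≥ 100 starting reads, and estimates < 0.5 were set to 0.5.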

Going from C24G C60U to C24G C60U A69C, the yeast fitness falls from 0.61 to at most 0.5.

Going from C24G C60U G68A to C24G C61G C62U C66U, the yeast fitness falls from 0.789 to at most 0.5.

Going from C24G C61G G68A to C24G C61U, the yeast fitness rises from at most 0.5 to 0.59.

Going from C24G C61U A69U to C24G C62G, the yeast fitness rises from 0.516 to 0.541.

Going from C24G C62U to C24G C66G, the yeast fitness rises from 0.562 to 0.691.

Compared with C24G C66U, C24G G25A A36C G67U is lower in yeast fitness: 0.533 for the first, at most 0.5 for the second.

Compared with C24G G25A A65G, C24G G25A C31G A57U is lower in yeast fitness: 0.609 for the first, 0.532 for the second.

Compared with C24G G25A C31G U64C, C24G G25A C34A C46G is lower in yeast fitness: 0.75 for the first, at most 0.5 for the second.

Going from C24G G25A C61G G67C G68A to C24G G25A C66U, the yeast fitness falls from 0.676 to 0.561.

Going from C24G G25A G48A to C24G G25C A45G, the yeast fitness falls from 0.697 to 0.512.

C24G G25C C27A A40C G51A and C24G G25C C27A U59A C62A cannot be ordered by yeast fitness: at most 0.5 for the first, at most 0.5 for the second.

Going from C24G G25C C30G U32C A57G to C24G G38A, the yeast fitness rises from at most 0.5 to 0.519.

C24G G38A U53A and C24G G38A U64A cannot be ordered by yeast fitness: at most 0.5 for the first, at most 0.5 for the second.

Compared with C24G G38C A65U, C24G G38C C46A U53C C61G is lower in yeast fitness: 0.509 for the first, at most 0.5 for the second.

First: C24G G38C G50C
Second: C24G G39C
The yeast fitness of the first is lower: at most 0.5 for the first, 0.608 for the second.

C24G G39C A45G U54A and C24G G39C A45G U54A C55U cannot be ordered by yeast fitness: at most 0.5 for the first, at most 0.5 for the second.

C24G G39C C61U and C24G G39C C61U C66U cannot be ordered by yeast fitness: at most 0.5 for the first, at most 0.5 for the second.

Compared with C24G G41A G51A, C24G G41A G51A G56C is higher in yeast fitness: at most 0.5 for the first, 0.556 for the second.

Going from C24G G41C to C24G G44A C55U, the yeast fitness falls from 0.582 to at most 0.5.

First: C24G G44C C66U
Second: C24G G44C G58C
The yeast fitness of the first is lower: at most 0.5 for the first, 0.547 for the second.

Going from C24G G44C G58C G68U to C24G G48A A57G, the yeast fitness falls from 0.516 to at most 0.5.

C24G G48A G52C A57C C60U and C24G G48A G68A cannot be ordered by yeast fitness: at most 0.5 for the first, at most 0.5 for the second.

First: C24G G48C C49U
Second: C24G G50C G68C
The yeast fitness of the first is lower: at most 0.5 for the first, 0.629 for the second.

Going from C24G G50U to C24G G56A, the yeast fitness rises from 0.544 to 0.618.

Going from C24G G56A A57C to C24G G56C U59A C60G C62G A70C, the yeast fitness rises from at most 0.5 to 0.617.

Compared with C24G G58A, C24G G58C is lower in yeast fitness: 0.675 for the first, 0.573 for the second.

First: C24G G63C A65U
Second: C24G G67A
The yeast fitness of the first is higher: 0.596 for the first, 0.594 for the second.

Going from C24G G67C to C24G G67U, the yeast fitness falls from 0.622 to at most 0.5.

First: C24G G68C
Second: C24G G68C A70C
The yeast fitness of the first is higher: 0.599 for the first, 0.578 for the second.

Compared with C24G U26A, C24G U26A A37G G48A is lower in yeast fitness: 0.609 for the first, at most 0.5 for the second.

First: C24G U26A A45C
Second: C24G U26A C29G U32A
The yeast fitness of the first is lower: at most 0.5 for the first, 0.516 for the second.

Going from C24G U26A C31U A45C A69U to C24G U26A C46A C62U, the yeast fitness rises from at most 0.5 to 0.578.

First: C24G U26A C60G
Second: C24G U26C A37G U54G C61G
The yeast fitness of the first is lower: at most 0.5 for the first, 0.51 for the second.

First: C24G U26C C31U U54C
Second: C24G U26C U32A A36C C49G G51C C66U G68A
The yeast fitness of the first is higher: 0.934 for the first, at most 0.5 for the second.

C24G U26G C34A A36C and C24G U28A C31A cannot be ordered by yeast fitness: at most 0.5 for the first, at most 0.5 for the second.

C24G U28C C29G and C24G U28C U32G A69G cannot be ordered by yeast fitness: at most 0.5 for the first, at most 0.5 for the second.

Going from C24G U28C U54A to C24G U28G A45C U47C U64A, the yeast fitness rises from at most 0.5 to 0.6.

C24G U28G C46G and C24G U28G C46G C66U cannot be ordered by yeast fitness: at most 0.5 for the first, at most 0.5 for the second.

C24G U32A A42C A65U and C24G U32A A43G G50A cannot be ordered by yeast fitness: at most 0.5 for the first, at most 0.5 for the second.

Going from C24G U32A A43G G50A A65C to C24G U32C, the yeast fitness rises from at most 0.5 to 0.599.

Compared with C24G U35C, C24G U35C C49U C61G is higher in yeast fitness: at most 0.5 for the first, 0.54 for the second.

Going from C24G U35G A45C to C24G U47A, the yeast fitness rises from at most 0.5 to 0.57.
